Screening data (PubChem BioAssay)
APP 5'UTR act: activators of APP 5'UTR luciferase reporter, primary screen, SH-SY5Y cells; SH-SY5Y APP 5'UTR luciferase reporter, luminescence; zero percent = DMSO vehicle wells; activation, % at 2 µM; 1% of 190,000 active;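 active = activation above a set limit, based on mean plus 3 SD of controls, cut at about 140% in these data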
STAT1 blocker: STAT1 signaling inhibitors, primary screen, cell-based, HTS, luciferase reporter; NIH 3T3 STAT1-luciferase reporter, IFN-gamma, luminescence; inhibition, % at 5.5 µM; 0.35% of 200,000 active; AID 920, 2007;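 active = inhibition above a set limit, the mean inhibition across all tested compounds plus 3 SD, cut at about 34% in these data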
STAT3 activator: IL-6 driven STAT3 reporter potentiators, primary screen, U3A cells, luciferase, luminescence, MLSCN library; 0.91% of 190,000 active; activation (% of control), % at 5.6 µM; AID 871, 2007; IL-6 STAT3-luciferase reporter; 100% = signal with IL-6 EC80 alone;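 active = activation above the screen-wide mean of compound activation plus 3 SD, cut at about 130% in these data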
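Test system: human U3A cells carrying STAT3-luciferase construct; control set: IL-6-only wells as 100% reference; timing: compound pre-incubation 1 h before IL-6, then 6 h stimulation at 37 °C; also added: IL-6 stimulus at 33 ng/mL final; evaluation: % activation versus median of IL-6-stimulated wells; detection: reporter luminescence signal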
STAT3 inh: IL-6 driven STAT3 reporter inhibitors, primary screen, U3A cells, luciferase, luminescence, MLSCN library | AID 862, 2007 | inhibition, % at 5.5 µM | 0.89% of 190,000 active | IL-6 STAT3-luciferase reporter; host cell line lacks STAT1;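 active = inhibition above the mean inhibition across all screened compounds plus 3 SD, cut at about 44% in these data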
STAT1 activator: STAT1 signaling activators, primary screen, cell-based, HTS, luciferase reporter. 2.6% of 200,000 active. activation (% of control), % at 5.5 µM. AID 932, 2007. NIH 3T3 STAT1-luciferase reporter, IFN-gamma, luminescence; 100% = IFN-gamma alone, no compound;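 active = activation above the screen-wide mean activation plus 3 SD, cut at about 130% in these data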
NF-kB expr up: activators of NF-kB expression in neurons, primary screen, cell-based, HTS; human neuronal cells, NF-kB reporter expression; hits give high values; fold change at 12.5 µM; 1.6% of 190,000 active; in the data active = fold change above about 3.3
A number is an active result; 0 = inactive; - = no result shown. This is a sample that favours compounds with a hit; in the whole collection about 4.9% have one here.

SMILES	APP 5'UTR act	STAT1 blocker	STAT3 activator	STAT3 inh	STAT1 activator	NF-kB expr up
O=C(COc1ccc(Br)cc1Cl)c1ccc[nH]1	0	0	0	0	136.8	0
Cc1c(C(=O)C(=O)NCC2CCCO2)c2ccccc2n1C (stereo not drawn)	0	0	0	0	0	0
Cc1cc(C)c2c(N)c3cccc(C)c3nc2n1	0	0	0	0	148	0
COc1ccccc1-c1nnc(SCC(=O)N2CCC(C)CC2)o1	0	0	0	0	0	0
COc1ccc(C2C(C(=O)c3ccccc3)=C(C)Nc3nc4ccccc4n32)c(OC)c1 (stereo not drawn)	0	0	0	0	0	0
CC1CCN(c2ccc(C(=O)NCCc3ccccc3)cn2)CC1	0	0	0	0	132	0
Cc1ccsc1C(=O)OCc1csc(-c2ccccc2)n1	195	0	0	0	0	9.4
Cc1cccc(C)c1NC(=O)CN1C(=O)NC(C)(CCc2ccccc2)C1=O (stereo not drawn)	0	0	0	0	0	0
Cc1cccc(/C=C(\C(=O)C(=O)O)c2ccc3ccccc3n2)c1	0	0	0	0	147.9	0
COc1cccc2c(=O)c(C(=O)NCc3cccs3)c[nH]c12	0	0	0	0	130.5	0
COc1cc(/C=N/NC(=O)c2cccc([N+](=O)[O-])c2)ccc1OCc1ccccc1	0	0	0	0	0	0
CNc1ccccc1C(=O)OCC(=O)c1ccc(F)cc1	0	0	0	0	132.5	0
O=C1C2C3C=CC(C4CC34)C2C(=O)N1/N=C/c1c[nH]c2ccccc12 (stereo not drawn)	0	0	0	0	133	0
Cc1cccc(-c2cc3nc4c(c(N5CCOCC5)n3n2)CCCC4)c1	183	0	0	0	0	0
c1ccc2c(c1)Cn1nnnc1-2	0	0	0	0	0	0
O=[N+]([O-])c1ccc(CSc2nc3ccccc3[nH]2)cc1	0	0	0	0	141	0
Cc1cc(C(=O)Nc2nc3c(s2)CCCC3)no1	151.6	0	0	0	138.8	5.12
CCOc1ccc(/C=C\C(C)=N\O)cc1	0	0	0	0	0	5.1
Cc1sc2ncn(CC(=O)N3CCOCC3)c(=O)c2c1-c1ccccc1	0	0	0	0	0	0
CC1=C(C(=O)OCc2ccccc2)C(c2cccnc2)c2c(n(C)c(=O)n(C)c2=O)N1 (stereo not drawn)	0	0	0	0	0	0
CC(=O)OCC(=O)c1c[nH]c2ccccc12	0	0	0	0	0	0
O=C(N/N=C/c1c(O)ccc2ccccc12)c1[nH]ncc1Br	0	0	0	0	0	0
Fc1ccccc1CSc1ncnc2sc3c(c12)CCCC3	-	0	0	0	0	0
C=CCOc1ccc(C(=O)NC2CCCCC2)cc1	0	0	0	0	132	0
O=C(NCCN1CCOCC1)c1cc(-c2ccc(Br)cc2)on1	0	0	0	0	0	0
SMILES	APP 5'UTR act	STAT1 blocker	STAT3 activator	STAT3 inh	STAT1 activator	NF-kB expr up
O=C1S/C(=C\c2ccc(Cl)cc2)C(=O)N1CCn1cnnn1	0	0	0	0	0	0
Brc1ccccc1-c1nc(-c2ccccc2)no1	180	0	0	0	147	9.5
Cc1cnc(NC(=O)c2ccco2)s1	0	0	0	0	139	0
COc1ccc(N=c2oc3ccccc3cc2C(=O)Nc2ccccn2)cc1OC	0	0	0	0	137	0
Cc1ccc(CSc2nc3ccncc3[nH]2)cc1	147.5	71.5	0	100.0	0	5.19
CC1=NN(c2ccccc2)C(=O)/C1=C/c1c(O)n(-c2ccc(F)c(Cl)c2)[nH]c1=O	0	0	166	0	142	0
C/C(=N\O)c1ccc(N2C(=O)C3CC=C(Cl)CC3C2=O)cc1 (stereo not drawn)	144.4	0	0	0	139.3	0
C=CCOC(=O)Nc1snnc1C	0	0	0	0	0	0
